Results from ChEMBL document CHEMBL4038305, “Benzoxaborole Antimalarial Agents. Part 5. Lead Optimization of Novel Amide Pyrazinyloxy Benzoxaboroles and Identification of a Preclinical Candidate” (J Med Chem, 2017).
pIC50: −log10 of the molar value.

Key:
Plasmodium berghei [1] = experiment: Antimalarial activity against Plasmodium berghei infected in Swiss Webster mouse assessed as mouse survival rate at 100 mg/kg administered once daily via oral gavage for 4 consecutive days beginning 1 hr after infection measured on day 4 post infection relative to control; format: functional
How it was run: (§1)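 Mice given an intraperitoneal injection of P. berghei-infected erythrocytes taken from a previously infected animal. Oral dosing once daily for 4 consecutive days, starting 1 h after infection. Vehicle: polyethylene glycol 300/propylene glycol/water (weight ratio 55/25/20). Percent survival recorded daily from day 4 to day 20. Chloroquine 30 mg/kg and vehicle-only groups served as controls.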

Plasmodium berghei [2] = experiment: Antimalarial activity against Plasmodium berghei infected in Swiss Webster mouse assessed as mouse survival rate at 200 mg/kg administered once daily via oral gavage for 4 consecutive days beginning 1 hr after infection measured on day 10 post infection relative to control; format: functional
How it was run: (§2)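 P. berghei-infected erythrocytes taken from a previously infected mouse were injected intraperitoneally. Oral dosing, once daily for 4 consecutive days, began 1 h after infection, in polyethylene glycol 300/propylene glycol/water (55/25/20 by weight). Chloroquine at 30 mg/kg was the positive control, with a vehicle-only group. Percent survival was recorded daily from day 4 to day 20.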

Plasmodium berghei [3] = experiment: Antimalarial activity against Plasmodium berghei infected in Swiss Webster mouse assessed as mouse survival rate at 200 mg/kg administered once daily via oral gavage for 4 consecutive days beginning 1 hr after infection measured on day 4 post infection relative to control; format: functional; how it was run: as §2
Plasmodium berghei [4] = experiment: Antimalarial activity against Plasmodium berghei infected in Swiss Webster mouse assessed as mouse survival rate at 3 mg/kg administered once daily via oral gavage for 4 consecutive days beginning 1 hr after infection measured on day 7 post infection relative to control; format: functional; how it was run: as §2
Plasmodium berghei [5] = experiment: Antimalarial activity against Plasmodium berghei infected in Swiss Webster mouse assessed as mouse survival rate at 100 mg/kg administered once daily via oral gavage for 4 consecutive days beginning 1 hr after infection measured on day 8 post infection relative to control; format: functional; how it was run: as §1
Plasmodium berghei [6] = experiment: Antimalarial activity against Plasmodium berghei infected in Swiss Webster mouse assessed as mouse survival rate at 1 mg/kg administered once daily via oral gavage for 4 consecutive days beginning 1 hr after infection measured on day 7 post infection relative to control; format: functional; how it was run: as §1
Plasmodium berghei [7] = experiment: Antimalarial activity against Plasmodium berghei infected in Swiss Webster mouse assessed as mouse survival rate at 100 mg/kg administered once daily via oral gavage for 4 consecutive days beginning 1 hr after infection measured on day 7 post infection relative to control; format: functional; how it was run: as §1
Plasmodium berghei [8] = experiment: Antimalarial activity against Plasmodium berghei infected in Swiss Webster mouse assessed as mouse survival rate at 200 mg/kg administered once daily via oral gavage for 4 consecutive days beginning 1 hr after infection measured on day 6 post infection relative to control; format: functional; how it was run: as §2
Plasmodium berghei [9] = experiment: Antimalarial activity against Plasmodium berghei infected in Swiss Webster mouse assessed as mouse survival rate at 1 mg/kg administered once daily via oral gavage for 4 consecutive days beginning 1 hr after infection measured on day 6 post infection relative to control; format: functional; how it was run: as §1
Plasmodium berghei [10] = experiment: Antimalarial activity against Plasmodium berghei infected in Swiss Webster mouse assessed as mouse survival rate at 33 mg/kg administered once daily via oral gavage for 4 consecutive days beginning 1 hr after infection measured on day 7 post infection relative to control; format: functional; how it was run: as §2
Plasmodium berghei [11] = experiment: Antimalarial activity against Plasmodium berghei infected in Swiss Webster mouse assessed as mouse survival rate at 200 mg/kg administered once daily via oral gavage for 4 consecutive days beginning 1 hr after infection measured on day 5 post infection relative to control; format: functional; how it was run: as §2
Plasmodium berghei [12] = experiment: Antimalarial activity against Plasmodium berghei infected in Swiss Webster mouse assessed as mouse survival rate at 100 mg/kg administered once daily via oral gavage for 4 consecutive days beginning 1 hr after infection measured on day 9 post infection relative to control; format: functional; how it was run: as §1
Plasmodium berghei [13] = experiment: Antimalarial activity against Plasmodium berghei infected in Swiss Webster mouse assessed as mouse survival rate at 11 mg/kg administered once daily via oral gavage for 4 consecutive days beginning 1 hr after infection measured on day 6 post infection relative to control; format: functional; how it was run: as §2
Plasmodium berghei [14] = experiment: Antimalarial activity against Plasmodium berghei infected in Swiss Webster mouse assessed as mouse survival rate at 3 mg/kg administered once daily via oral gavage for 4 consecutive days beginning 1 hr after infection measured on day 5 post infection relative to control; format: functional; how it was run: as §2
Plasmodium berghei [15] = experiment: Antimalarial activity against Plasmodium berghei infected in Swiss Webster mouse assessed as mouse survival rate at 3 mg/kg administered once daily via oral gavage for 4 consecutive days beginning 1 hr after infection measured on day 4 post infection relative to control; format: functional; how it was run: as §2
Plasmodium berghei [16] = experiment: Antimalarial activity against Plasmodium berghei infected in Swiss Webster mouse assessed as mouse survival rate administered once daily via oral gavage for 4 consecutive days beginning 1 hr after infection measured on day 4 post infection; format: functional; how it was run: as §1
Plasmodium falciparum [17] = experiment: Antimalarial activity against chloroquine-sensitive Plasmodium falciparum 3D7 infected in human erythrocytes assessed as reduction in [3H]-hypoxanthine incorporation preincubated for 24 hrs followed by [3H]-hypoxanthine addition measured after 24 hrs by scintillation counting method; format: functional, cell-based
How it was run: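 P. falciparum 3D7 cultures were exposed to the compound for 48 h, with atovaquone as the reference control. IC50 was taken from three replicates.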

Plasmodium berghei [18] = experiment: Antimalarial activity against Plasmodium berghei infected in Swiss Webster mouse assessed as mouse survival rate at 1 mg/kg administered once daily via oral gavage for 4 consecutive days beginning 1 hr after infection measured on day 5 post infection relative to control; format: functional; how it was run: as §1
Plasmodium berghei [19] = experiment: Antimalarial activity against Plasmodium berghei infected in Swiss Webster mouse assessed as mouse survival rate at 1 mg/kg administered once daily via oral gavage for 4 consecutive days beginning 1 hr after infection measured on day 4 post infection relative to control; format: functional; how it was run: as §1
Plasmodium berghei [20] = experiment: Antimalarial activity against Plasmodium berghei infected in Swiss Webster mouse assessed as mouse survival rate at 33 mg/kg administered once daily via oral gavage for 4 consecutive days beginning 1 hr after infection measured on day 5 post infection relative to control; format: functional; how it was run: as §2
Plasmodium berghei [21] = experiment: Antimalarial activity against Plasmodium berghei infected in Swiss Webster mouse assessed as mouse survival rate at 200 mg/kg administered once daily via oral gavage for 4 consecutive days beginning 1 hr after infection measured on day 11 post infection relative to control; format: functional; how it was run: as §2
Plasmodium berghei [22] = experiment: Antimalarial activity against Plasmodium berghei infected in Swiss Webster mouse assessed as mouse survival rate at 3 mg/kg administered once daily via oral gavage for 4 consecutive days beginning 1 hr after infection measured on day 6 post infection relative to control; format: functional; how it was run: as §2
Plasmodium berghei [23] = experiment: Antimalarial activity against Plasmodium berghei infected in Swiss Webster mouse assessed as mouse survival rate at 11 mg/kg administered once daily via oral gavage for 4 consecutive days beginning 1 hr after infection measured on day 4 post infection relative to control; format: functional; how it was run: as §2
Plasmodium berghei [24] = experiment: Antimalarial activity against Plasmodium berghei infected in Swiss Webster mouse assessed as mouse survival rate at 33 mg/kg administered once daily via oral gavage for 4 consecutive days beginning 1 hr after infection measured on day 4 post infection relative to control; format: functional; how it was run: as §2
Plasmodium berghei [25] = experiment: Antimalarial activity against Plasmodium berghei infected in Swiss Webster mouse assessed as mouse survival rate at 100 mg/kg administered once daily via oral gavage for 4 consecutive days beginning 1 hr after infection measured on day 6 post infection relative to control; format: functional; how it was run: as §1
Plasmodium falciparum [26] = experiment: Antimalarial activity against chloroquine-resistant Plasmodium falciparum W2 infected in human erythrocytes after 48 hrs by YOYO-1 dye based flow cytometric analysis; format: functional, cell-based; details: W2, 48 h
How it was run: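 P. falciparum W2 cultures were exposed to the compound for 48 h, with artemisinin and chloroquine as reference controls. IC50 was taken from two independent replicates.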

Plasmodium berghei [27] = experiment: Antimalarial activity against Plasmodium berghei infected in Swiss Webster mouse assessed as mouse survival rate at 11 mg/kg administered once daily via oral gavage for 4 consecutive days beginning 1 hr after infection measured on day 7 post infection relative to control; format: functional; how it was run: as §2
Plasmodium berghei [28] = experiment: Antimalarial activity against Plasmodium berghei infected in Swiss Webster mouse assessed as mouse survival rate at 200 mg/kg administered once daily via oral gavage for 4 consecutive days beginning 1 hr after infection measured on day 7 post infection relative to control; format: functional; how it was run: as §2
Plasmodium berghei [29] = experiment: Antimalarial activity against Plasmodium berghei infected in Swiss Webster mouse assessed as mouse survival rate at 200 mg/kg administered once daily via oral gavage for 4 consecutive days beginning 1 hr after infection measured on day 9 post infection relative to control; format: functional; how it was run: as §2
Plasmodium berghei [30] = experiment: Antimalarial activity against Plasmodium berghei infected in Swiss Webster mouse assessed as mouse survival rate at 33 mg/kg administered once daily via oral gavage for 4 consecutive days beginning 1 hr after infection measured on day 6 post infection relative to control; format: functional; how it was run: as §2
Plasmodium berghei [31] = experiment: Antimalarial activity against Plasmodium berghei infected in Swiss Webster mouse assessed as mouse survival rate at 200 mg/kg administered once daily via oral gavage for 4 consecutive days beginning 1 hr after infection measured on day 8 post infection relative to control; format: functional; how it was run: as §2
Plasmodium berghei [32] = experiment: Antimalarial activity against Plasmodium berghei infected in Swiss Webster mouse assessed as mouse survival rate at 3.7 mg/kg administered once daily via oral gavage for 4 consecutive days beginning 1 hr after infection measured on day 5 post infection relative to control; format: functional; how it was run: as §2
Plasmodium berghei [33] = experiment: Antimalarial activity against Plasmodium berghei infected in Swiss Webster mouse assessed as mouse survival rate at 100 mg/kg administered once daily via oral gavage for 4 consecutive days beginning 1 hr after infection measured on day 5 post infection relative to control; format: functional; how it was run: as §1

`CC[C@H](CO)NC(=O)c1cnc(Oc2ccc3c(c2C)B(O)OC3)cn1` was tested, and the survival at 100 mg/kg (Plasmodium berghei [1]) was 100%, the survival at 200 mg/kg (Plasmodium berghei [2]) was 20% and the survival at 200 mg/kg (Plasmodium berghei [3]) was 100%. It also gave a survival at 3 mg/kg (Plasmodium berghei [4]) of 0%, a survival at 100 mg/kg (Plasmodium berghei [5]) of 80% and a survival at 1 mg/kg (Plasmodium berghei [6]) of 0%. The survival at 100 mg/kg (Plasmodium berghei [7]) was 100%, the survival at 200 mg/kg (Plasmodium berghei [8]) was 100% and the survival at 1 mg/kg (Plasmodium berghei [9]) was 100%. It also gave a survival at 33 mg/kg (Plasmodium berghei [10]) of 0%, a survival at 200 mg/kg (Plasmodium berghei [11]) of 100% and a survival at 100 mg/kg (Plasmodium berghei [12]) of 0%. For the same molecule, the survival at 11 mg/kg (Plasmodium berghei [13]) was 100%, the survival at 3 mg/kg (Plasmodium berghei [14]) was 100% and the survival at 3 mg/kg (Plasmodium berghei [15]) was 100%. The ED90 (Plasmodium berghei [16]) was 43.3 mg/kg, the pIC50 (Plasmodium falciparum [17]) was 6.39 and the survival at 1 mg/kg (Plasmodium berghei [18]) was 100%. It also gave a survival at 1 mg/kg (Plasmodium berghei [19]) of 100%, a survival at 33 mg/kg (Plasmodium berghei [20]) of 100% and a survival at 200 mg/kg (Plasmodium berghei [21]) of 0%. The survival at 3 mg/kg (Plasmodium berghei [22]) was 100%, the survival at 11 mg/kg (Plasmodium berghei [23]) was 100% and the survival at 33 mg/kg (Plasmodium berghei [24]) was 100%. It also gave a survival at 100 mg/kg (Plasmodium berghei [25]) of 100%, a pIC50 (Plasmodium falciparum [26]) of 6.87 and a survival at 11 mg/kg (Plasmodium berghei [27]) of 0%. For the same molecule, the survival at 200 mg/kg (Plasmodium berghei [28]) was 100%, the survival at 200 mg/kg (Plasmodium berghei [29]) was 60% and the survival at 33 mg/kg (Plasmodium berghei [30]) was 100%. The survival at 200 mg/kg (Plasmodium berghei [31]) was 100%, the survival at 3.7 mg/kg (Plasmodium berghei [32]) was 100% and the survival at 100 mg/kg (Plasmodium berghei [33]) was 100%.
